The source made the active and inactive calls. The calls are words filed in the database; no cut-off is given here.
Columns and labels:
[1] = system: K562; test: Tested for cytotoxicity in human K562 cells; assay type: functional; details: read-out: ID50 (the source's name)
How it was run: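 K562 human CML cells in RPMI + 10% fetal calf serum at 37 °C, 5% CO₂, humidified. Exposed to compound for 5 days. Viability read by the semi-automated NCI MTT-type (Mosmann) tetrazolium assay, run by an external institute.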

[2] = system: Leishmania donovani; test: Evaluated for antiparasitic activity against Leishmania donovani; NA is Not active.; assay type: functional, organism-based
How it was run: (§1)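 L. donovani (strain MHOM/ET/67/L82) amastigotes from hamster passage, used to infect starch-elicited peritoneal macrophages from female CD1 mice (4 × 10⁴/well, RPMI-1640 + 10% HIFCS) at 10:1 after 24 h adherence. Drug given as a 3-fold dilution series, top concentration ~30 µM, quadruplicate, 5 days. Read-out is % macrophages cleared of amastigotes versus untreated control. Sodium stibogluconate serves as control.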

[3] = system: Trypanosoma brucei; test: Evaluated for antiparasitic activity against brucei trypomastigotes; NA is Not active.; assay type: functional, organism-based
How it was run: (§2)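 T. brucei S427 bloodstream trypomastigotes in HMI-18 + 20% HIFCS, seeded at 2 × 10⁵/mL mixed with equal volume of compound. Compound given as a 3-fold dilution series from 30 µM top, triplicate, 3 days at 37 °C, 5% CO₂. Growth measured by tetrazolium colorimetric assay on day 3 and expressed as % inhibition versus untreated control. Pentamidine serves as positive control.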

[4] = system: Trypanosoma cruzi; test: Compound is evaluated for antiparasitic activity against Trypanosoma cruzi amastigotes.; assay type: functional
How it was run: (§3)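 T. cruzi (strain MHOM/BR/OO/Y) trypomastigotes, MDCK-derived, used to infect starch-elicited peritoneal macrophages from female CD1 mice (4 × 10⁴/well, RPMI-1640 + 10% HIFCS) at 5:1 after 24 h. Drug given as a 3-fold dilution series up to ~30 µM, quadruplicate, 3 days. Activity is scored as % macrophages cleared of amastigotes relative to untreated control. Nifurtimox serves as control.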

[5] = system: Trypanosoma brucei; test: Evaluated for antiparasitic activity against brucei trypomastigotes; assay type: functional; details: read-out: ED50 (the source's name); how it was run: as §2
[6] = system: Trypanosoma cruzi; test: Evaluated for antiparasitic activity against Trypanosoma cruzi amastigotes; NA is Not active.; assay type: functional, organism-based; how it was run: as §3
[7] = system: Leishmania donovani; test: Compound is evaluated for antiparasitic activity against Leishmania donovani; assay type: functional; how it was run: as §1
[8] = system: Leishmania donovani; test: Evaluated for antiparasitic activity against Leishmania donovani; assay type: functional; how it was run: as §1
[9] = system: Trypanosoma cruzi; test: Compound is evaluated for antiparasitic activity against Trypanosoma cruzi; assay type: functional; how it was run: as §3
[10] = system: Trypanosoma brucei; test: Compound is evaluated for antiparasitic brucei trypomastigotes percent inhibition is given in parentheses; assay type: functional; details: read-out: ED50 (the source's name); how it was run: as §2
[11] = system: Trypanosoma cruzi; test: Compound is evaluated for antiparasitic activity against Trypanosoma cruzi amastigotes; assay type: functional; how it was run: as §3

`COC(=O)CNC(=O)C(CSCc1ccc(Br)cc1)NC(=O)CCC(NC=O)C(=O)OC` (stereo not given) was tested, and the IC50 [1] was greater than 50 µM, the NA [2] was “inactive” and the NA [3] was “inactive”. The Inhibition [4] was 12%.
Compound `COC(=O)CNC(=O)C(CSC(=O)OCc1ccccc1)NC(=O)CCC(NC(=O)OCc1ccccc1)C(=O)OC` (stereo not given) has an IC50 [1] of 1.26 µM and an EC50 [5] of 17 µM.
In the case of `COC(=O)CNC(=O)C(CSCc1ccc(Br)cc1)NC(=O)CCC(N)C(=O)OC` (stereo not given), the IC50 [1] is reported as greater than 50 µM, the NA [6] is reported as “inactive” and the NA [3] is reported as “inactive”. It also gave an Inhibition [7] of 8.7%.
With `CCCCCCOC(=O)CNC(=O)C(CSc1ccc([N+](=O)[O-])cc1[N+](=O)[O-])NC(=O)CCC(NC(=O)OCc1ccccc1)C(=O)OCCCCCC` (stereo not given) the IC50 [1] was greater than 50 µM, the ED50 [8] was greater than 50 µM and the EC50 [5] was 5.8 µM. It also gave an ED50 [9] of less than 50 µM.
`COC(=O)CNC(=O)C(CSCc1ccc(Br)cc1)NC(=O)CCC(N)C(=O)O` (stereo not given) was tested, and the IC50 [1] was greater than 50 µM, the NA [2] was “inactive” and the EC50 [5] was greater than 30 µM. For the same compound, the NA [6] was “inactive”.
For `O=C(CCC(NC(=O)OCc1ccccc1)C(=O)OC1CCCCC1)NC(CSc1ccc([N+](=O)[O-])cc1[N+](=O)[O-])C(=O)NCC(=O)OC1CCCCC1` (stereo not given), the IC50 [1] was 15.9 µM, the EC50 [5] was 0.19 µM and the ED50 [9] was 3 µM.
With `NC(=O)CNC(=O)C(CSCc1ccc(Br)cc1)NC(=O)CCC(N)C(N)=O` (stereo not given) the IC50 [1] was greater than 50 µM, the NA [6] was “inactive” and the NA [3] was “inactive”. It also gave an Inhibition [7] of 4%.
Work on `CCCOC(=O)CNC(=O)C(CSc1ccc([N+](=O)[O-])cc1[N+](=O)[O-])NC(=O)CCC(NC(=O)OCc1ccccc1)C(=O)OCCC` (stereo not given) yielded an IC50 [1] of 17.6 µM, an ED50 [8] greater than 30 µM and an EC50 [5] of 6 µM.
Compound `CCCCOC(=O)CNC(=O)C(CSc1ccc([N+](=O)[O-])cc1[N+](=O)[O-])NC(=O)CCC(NC(=O)OCc1ccccc1)C(=O)OCCCC` (stereo not given) has an IC50 [1] of 21.8 µM, an ED50 [8] greater than 30 µM and an EC50 [5] of 1.07 µM.
In the case of `N[C@@H](CCC(=O)N[C@@H](CSCc1ccc(Br)cc1)C(=O)NCC(=O)O)C(=O)O`, the IC50 [1] is reported as greater than 50 µM, the NA [2] is reported as “inactive” and the EC50 [5] is reported as greater than 30 µM. For the same compound, the NA [6] was “inactive”.
Compound `COC(=O)CNC(=O)C(CSC(=O)OCc1ccccc1)NC(=O)CCC(NC(C)=O)C(=O)OC` (stereo not given) has an IC50 [1] greater than 50 µM and an EC50 [5] of 3.2 µM.
For `O=C(O)CNC(=O)C(CSCc1ccc(Br)cc1)NC(=O)CCC(NC(=O)OCc1ccccc1)C(=O)O` (stereo not given), the IC50 [1] was greater than 50 µM, the NA [2] was “inactive” and the EC50 [5] was greater than 30 µM. For the same compound, the NA [6] was “inactive”.
Compound `COC(=O)CNC(=O)C(CSCc1ccc(Br)cc1)NC(=O)CCC(NC(=O)OCc1ccccc1)C(=O)OC` (stereo not given) has an IC50 [1] of 16.7 µM and an EC50 [10] greater than 30 µM.
`CC(=O)NC(CCC(=O)NC(CSCc1ccc(Br)cc1)C(=O)NCC(=O)O)C(=O)O` (stereo not given) was tested, and the IC50 [1] was greater than 50 µM, the NA [2] was “inactive” and the EC50 [5] was greater than 30 µM. For the same compound, the NA [6] was “inactive”.
`NC(=O)CNC(=O)C(CSCc1ccc(Br)cc1)NC(=O)CCC(NC(=O)OCc1ccccc1)C(=O)O` (stereo not given) was tested, and the IC50 [1] was greater than 50 µM, the NA [2] was “inactive” and the NA [6] was “inactive”. The NA [3] was “inactive”.
`COC(=O)CNC(=O)C(CSCc1ccc(Br)cc1)NC(=O)CCC(NC(=O)OCc1ccccc1)C(=O)O` (stereo not given) was tested, and the IC50 [1] was greater than 50 µM, the NA [2] was “inactive” and the NA [6] was “inactive”. The NA [3] was “inactive”.
For `NC(=O)CNC(=O)C(CSCc1ccc(Br)cc1)NC(=O)CCC(NC(=O)OCc1ccccc1)C(N)=O` (stereo not given), the IC50 [1] was greater than 50 µM, the NA [2] was “inactive” and the EC50 [5] was greater than 30 µM. For the same compound, the NA [6] was “inactive”.
For `O=CNC(CCC(=O)NC(CSCc1ccc(Br)cc1)C(=O)NCC(=O)O)C(=O)O` (stereo not given), the IC50 [1] was greater than 50 µM, the NA [2] was “inactive” and the NA [3] was “inactive”. The Inhibition [11] was 11%.
In the case of `COC(=O)CNC(=O)C(CSc1ccc([N+](=O)[O-])cc1[N+](=O)[O-])NC(=O)CCC(NC(=O)OCc1ccccc1)C(=O)OC` (stereo not given), the IC50 [1] is reported as 23.4 µM, the ED50 [8] is reported as greater than 30 µM and the EC50 [5] is reported as 16.2 µM.
In the case of `NC(=O)CNC(=O)C(CSCc1ccc(Br)cc1)NC(=O)CCC(N)C(=O)O` (stereo not given), the IC50 [1] is reported as greater than 50 µM, the NA [2] is reported as “inactive” and the EC50 [5] is reported as less than 30 µM. For the same compound, the NA [6] was “inactive”.
Work on `CCCCOC(=O)CNC(=O)C(CSCc1ccc(Br)cc1)NC(=O)CCC(NC(=O)OCc1ccccc1)C(=O)OCCCC` (stereo not given) yielded an IC50 [1] of 16.7 µM, an EC50 [5] of 1.9 µM and an Inhibition [7] of 68%.
For `CCCCCCCCOC(=O)CNC(=O)C(CSc1ccc([N+](=O)[O-])cc1[N+](=O)[O-])NC(=O)CCC(NC(=O)OCc1ccccc1)C(=O)OCCCCCCCC` (stereo not given), the IC50 [1] was 24.7 µM and the ED50 [8] was greater than 50 µM.
